Source: ChEMBL document CHEMBL1132183 (J Med Chem, 1999)

Key:
[1] = molecular target: T1, Alpha-1A adrenergic receptor (Homo sapiens, UniProt P35348); test: Displacement of [3H]prazosin from human cloned Alpha-1A adrenergic receptor
T1 sequence (P35348 whole entry): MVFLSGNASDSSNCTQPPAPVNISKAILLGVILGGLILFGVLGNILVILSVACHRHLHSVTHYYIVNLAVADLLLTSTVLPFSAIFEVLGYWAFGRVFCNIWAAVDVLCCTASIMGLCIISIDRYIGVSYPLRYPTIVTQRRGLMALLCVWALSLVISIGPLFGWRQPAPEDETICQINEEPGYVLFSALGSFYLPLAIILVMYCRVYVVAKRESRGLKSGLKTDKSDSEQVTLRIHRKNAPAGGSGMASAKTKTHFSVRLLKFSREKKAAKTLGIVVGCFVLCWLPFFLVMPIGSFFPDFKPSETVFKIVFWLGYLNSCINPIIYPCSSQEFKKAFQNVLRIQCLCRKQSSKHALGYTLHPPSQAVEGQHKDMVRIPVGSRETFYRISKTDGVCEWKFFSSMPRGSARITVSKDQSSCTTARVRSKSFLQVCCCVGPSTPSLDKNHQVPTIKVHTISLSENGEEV
Method in brief: (§1)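 CHO cells stably transfected with each human α1 subtype; 30 μg membrane protein in 50 mM Tris-HCl pH 7.4 with 0.1–0.4 nM [3H]prazosin, 30 min at 25 °C. Competitors 1 pM–10 μM. Nonspecific binding defined with 10 μM phentolamine. Filtration, scintillation counting. Ki by Cheng–Prusoff; 2–3 experiments in triplicate.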

[2] = molecular target: T2, Alpha-1D adrenergic receptor (Homo sapiens, UniProt P25100); test: Displacement of [3H]prazosin from human cloned Alpha-1D adrenergic receptor; method in brief: as §1
T2 sequence (P25100 whole entry): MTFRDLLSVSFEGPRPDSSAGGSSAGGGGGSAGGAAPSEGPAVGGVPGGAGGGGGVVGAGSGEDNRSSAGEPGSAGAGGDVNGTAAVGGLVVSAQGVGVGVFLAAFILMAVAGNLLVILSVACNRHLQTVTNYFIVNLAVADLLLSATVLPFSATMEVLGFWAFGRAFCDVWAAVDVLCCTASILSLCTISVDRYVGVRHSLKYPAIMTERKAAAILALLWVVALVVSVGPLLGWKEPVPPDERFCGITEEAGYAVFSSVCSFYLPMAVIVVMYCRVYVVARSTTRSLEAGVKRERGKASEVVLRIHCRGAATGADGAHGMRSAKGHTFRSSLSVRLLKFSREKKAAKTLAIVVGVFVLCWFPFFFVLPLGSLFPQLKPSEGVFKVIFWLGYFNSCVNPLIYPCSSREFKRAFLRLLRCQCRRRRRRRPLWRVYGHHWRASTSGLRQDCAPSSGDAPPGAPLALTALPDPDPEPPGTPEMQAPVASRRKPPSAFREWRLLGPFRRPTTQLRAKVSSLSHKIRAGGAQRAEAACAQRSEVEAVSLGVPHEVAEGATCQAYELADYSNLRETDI

[3] = molecular target: T3, Alpha-1B adrenergic receptor (Homo sapiens, UniProt P35368); test: Displacement of [3H]prazosin from human cloned Alpha-1B adrenergic receptor; method in brief: as §1
T3 sequence (P35368 whole entry): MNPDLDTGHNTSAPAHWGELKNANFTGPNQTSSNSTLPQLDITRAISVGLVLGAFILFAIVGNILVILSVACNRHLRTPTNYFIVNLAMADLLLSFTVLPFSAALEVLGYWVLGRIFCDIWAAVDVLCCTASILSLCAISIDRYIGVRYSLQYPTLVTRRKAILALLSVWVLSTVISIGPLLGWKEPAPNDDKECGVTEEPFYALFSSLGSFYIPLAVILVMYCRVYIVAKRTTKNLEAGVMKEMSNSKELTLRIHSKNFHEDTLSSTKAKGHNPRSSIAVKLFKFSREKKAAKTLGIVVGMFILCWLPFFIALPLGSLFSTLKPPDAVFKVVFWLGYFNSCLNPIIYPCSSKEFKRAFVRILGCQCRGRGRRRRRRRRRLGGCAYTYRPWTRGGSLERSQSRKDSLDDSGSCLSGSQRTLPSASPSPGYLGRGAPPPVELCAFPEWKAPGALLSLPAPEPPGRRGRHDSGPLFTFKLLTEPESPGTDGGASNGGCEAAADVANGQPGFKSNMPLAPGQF

[4] = molecular target: T4, 5-hydroxytryptamine receptor 1A (Homo sapiens) (UniProt P08908); test: Agonist efficacy on 5-hydroxytryptamine 1A receptor subtype; format: functional
T4 sequence (whole entry): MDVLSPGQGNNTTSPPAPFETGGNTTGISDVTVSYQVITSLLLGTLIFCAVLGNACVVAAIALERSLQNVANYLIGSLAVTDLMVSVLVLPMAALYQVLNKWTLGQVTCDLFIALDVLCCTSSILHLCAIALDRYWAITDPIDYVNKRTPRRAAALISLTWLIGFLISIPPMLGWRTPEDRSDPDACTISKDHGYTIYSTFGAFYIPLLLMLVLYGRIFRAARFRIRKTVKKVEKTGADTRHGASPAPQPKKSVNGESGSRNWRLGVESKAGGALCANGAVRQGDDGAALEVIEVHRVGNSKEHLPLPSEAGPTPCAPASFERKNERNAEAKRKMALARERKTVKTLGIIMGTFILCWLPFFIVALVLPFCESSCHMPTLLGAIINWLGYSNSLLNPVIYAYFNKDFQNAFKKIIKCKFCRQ
Method in brief: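 [35S]GTPγS binding in membranes of HeLa cells stably expressing human 5-HT1A, in 20 mM HEPES, 3 mM MgSO4, 120 mM NaCl pH 7.4. Preincubation 20 min at 30 °C with 30 μM GDP and drug (0.1 nM–100 μM), then 150–250 pM [35S]GTPγS for 30 min at 30 °C. Stimulation above basal was scaled to the 5-HT maximum (100%). Emax and pD2 came from curve fits; triplicate, 2–3 sessions.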

[5] = molecular target: T5, Alpha-1B adrenergic receptor (Rattus norvegicus) (UniProt P15823); test: Antagonism of Alpha-1B adrenergic receptor subtype (-)-phenylephrine-induced contraction of rat spleen; format: functional, tissue-based
T5 sequence (whole entry): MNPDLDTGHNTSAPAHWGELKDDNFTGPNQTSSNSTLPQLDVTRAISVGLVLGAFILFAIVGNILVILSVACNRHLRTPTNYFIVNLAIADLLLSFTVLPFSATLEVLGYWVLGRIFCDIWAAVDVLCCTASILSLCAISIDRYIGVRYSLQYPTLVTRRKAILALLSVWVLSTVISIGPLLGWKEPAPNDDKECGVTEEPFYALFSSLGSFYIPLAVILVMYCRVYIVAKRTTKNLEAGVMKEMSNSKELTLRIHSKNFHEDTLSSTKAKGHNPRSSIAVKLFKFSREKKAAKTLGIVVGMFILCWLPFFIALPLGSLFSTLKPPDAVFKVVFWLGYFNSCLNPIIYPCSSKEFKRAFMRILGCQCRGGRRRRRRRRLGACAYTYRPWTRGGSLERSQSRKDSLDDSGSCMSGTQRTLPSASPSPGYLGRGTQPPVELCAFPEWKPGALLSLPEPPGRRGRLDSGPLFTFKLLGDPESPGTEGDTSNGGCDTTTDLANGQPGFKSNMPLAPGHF
Method in brief: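 Rat spleen, isometric cumulative (–)-phenylephrine curves at 30-min intervals; first discarded, second taken as control. Antagonist was equilibrated 30 min before the next curve.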

Question: What does the source list for O[C@H]1[C@@H](NC[C@H]2COc3ccccc3O2)CC[C@@H]1Oc1ccccc1?
Answer: Ki [1]: 389 nM; Ki [2]: 200 nM; Ki [3]: 1820 nM; Max [4]: 82%; pKb [5]: 5.79

Question: O[C@H]1[C@@H](NC[C@@H]2COc3ccccc3O2)CC[C@@H]1Oc1ccccc1 was tested. Which Ki [1] did it give?
Answer: 955 nM

Question: What about the Ki [2] of the same compound?
Answer: 933 nM

Question: What about the Ki [3] of the same compound?
Answer: > 1000 nM

Question: And the Max [4]?
Answer: 96%

Question: What about the pKb [5] of the same compound?
Answer: 5.44

Question: O[C@@H]1[C@H](NC[C@H]2COc3ccccc3O2)CC[C@H]1Oc1ccccc1 was tested. Which Ki [1] did it give?
Answer: 36.3 nM

Question: And the Max [4]?
Answer: 100%

Question: And the pKb [5]?
Answer: 7.13

Question: Which results are given for O[C@@H]1[C@H](NC[C@@H]2COc3ccccc3O2)CC[C@H]1Oc1ccccc1?
Answer: Ki [1]: 77.6 nM; Ki [2]: 16.2 nM; Ki [3]: 93.3 nM; Max [4]: 23%; pKb [5]: 6.83
